Test results as given in ChEMBL document CHEMBL2016487, “Pyrazolopyrimidines as dual Akt/p70S6K inhibitors” (Bioorg Med Chem Lett, 2012).
Each block holds one molecule with its values, some of them ahead of it.

How the values were obtained:
[1] = Volume of distribution in monkey at 3 mg/kg; type: ADME, organism-based, Macaca mulatta; set-up: dose 3 mg/kg; details: rhesus monkey, in vivo
PC-3 [2] = experiment: Inhibition of ribosomal protein S6 phosphorylation in human PC3 cells xenografted model at 100 mg/kg bid; type: functional
Procedure, shortened: (§1)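 PC-3 prostate carcinoma model; compound given at 100 mg/kg bid, five doses in total before phospho-S6, phospho-GSK3β and phospho-PRAS40 levels were measured.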

[3] = Half life in monkey at 3 mg/kg, iv; type: ADME, organism-based, Macaca mulatta; set-up: dose 3 mg/kg, route intravenous; details: rhesus monkey, in vivo
PC-3 [4] = experiment: Anticancer activity against human PC3 prostate tumor cell xenografted model at 50 mg/kg, po qd for 15 days; type: functional; details: PC-3, 360 h, read-out: TGI
Procedure, shortened: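 PC-3 xenograft efficacy study; oral dosing at 50 mg/kg qd for 15 days, tumor growth inhibition determined.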

[5] = Volume of distribution in dog at 3 mg/kg; type: ADME, organism-based, Canis lupus familiaris; set-up: dose 3 mg/kg; details: in vivo
[6] = Cmax in dog at 3 mg/kg, po; type: ADME, organism-based, Canis lupus familiaris; set-up: dose 3 mg/kg, route oral; details: in vivo
Rhesus monkey [7] = experiment: Dose normalized AUC in monkey at 3 mg/kg, po; type: ADME, organism-based, Macaca mulatta; set-up: dose 3 mg/kg, route oral; details: in vivo
Canis familiaris [8] = experiment: Dose normalized AUC in dog at 3 mg/kg, po; type: ADME, organism-based, Canis lupus familiaris; set-up: dose 3 mg/kg, route oral; details: in vivo
PC-3 [9] = experiment: Inhibition of GSK3beta phosphorylation in human PC3 cells xenografted model at 100 mg/kg bid; type: functional; procedure, shortened: as §1
[10] = Volume of distribution in rat at 2.5 mg/kg; type: ADME, organism-based; set-up: dose 2.5 mg/kg; details: in vivo
[11] = molecular target: T1, Ribosomal protein S6 kinase beta-1 (Homo sapiens, UniProt P23443); experiment: Inhibition of p70S6K-mediated ribosomal protein S6 phosphorylation in human A549 cells after 3 hrs by chemiluminescence assay; type: cell-based
T1 sequence (P23443 whole entry): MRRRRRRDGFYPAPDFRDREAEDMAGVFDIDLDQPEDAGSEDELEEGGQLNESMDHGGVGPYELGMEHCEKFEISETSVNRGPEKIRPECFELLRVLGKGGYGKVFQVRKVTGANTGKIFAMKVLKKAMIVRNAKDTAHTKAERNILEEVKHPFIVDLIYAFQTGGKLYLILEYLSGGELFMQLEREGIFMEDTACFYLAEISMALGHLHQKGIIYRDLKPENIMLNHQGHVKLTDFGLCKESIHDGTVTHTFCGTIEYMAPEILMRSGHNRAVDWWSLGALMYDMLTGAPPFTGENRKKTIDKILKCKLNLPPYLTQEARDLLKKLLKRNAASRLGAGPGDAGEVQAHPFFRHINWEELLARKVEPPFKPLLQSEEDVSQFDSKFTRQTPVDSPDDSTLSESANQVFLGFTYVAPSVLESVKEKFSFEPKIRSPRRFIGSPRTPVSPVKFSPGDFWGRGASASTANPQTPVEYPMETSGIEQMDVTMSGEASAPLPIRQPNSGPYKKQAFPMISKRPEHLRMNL
Procedure, shortened: (§2)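 A549 or PC-3 cells seeded at 7.5 × 10³ cells/well in DMEM with heat-inactivated 10% FBS, 1% penicillin–streptomycin, 1% non-essential amino acids, grown 48 h at 37 °C, 5% CO₂. Treated 3 h with compound at 1.2–300 nM, triplicate, 0.2% DMSO final. Fixed in 4% formaldehyde, blocked, probed with anti-phospho-S6 (Ser240/244) and anti-total-S6 overnight at 4 °C, chemiluminescent read-out.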

PC-3 [12] = experiment: Inhibition of PRAS40 phosphorylation in human PC3 cells xenografted model at 100 mg/kg bid; type: functional; procedure, shortened: as §1
[13] = Cmax in rat at 2.5 mg/kg, iv; type: ADME, organism-based; set-up: dose 2.5 mg/kg, route intravenous; details: in vivo
[14] = Half life in rat at 2.5 mg/kg, po; type: ADME, organism-based; set-up: dose 2.5 mg/kg, route oral; details: in vivo
[15] = Oral bioavailability in rat at 2.5 mg/kg; type: ADME, organism-based; details: in vivo
[16] = Cmax in dog at 3 mg/kg, iv; type: ADME, organism-based, Canis lupus familiaris; set-up: dose 3 mg/kg, route intravenous; details: in vivo
[17] = Clearance in rat at 2.5 mg/kg; type: ADME, organism-based; set-up: dose 2.5 mg/kg; details: in vivo
[18] = molecular target: T1, Ribosomal protein S6 kinase beta-1; experiment: Inhibition of p70S6K after 3 hrs by luciferase based chemiluminescence assay
[19] = molecular target: T2, RAC-alpha serine/threonine-protein kinase (Homo sapiens, UniProt P31749); experiment: Inhibition of AKT1-mediated GSK3beta phosphorylation in human PC3 cells after 3 hrs by chemiluminescence assay; type: cell-based, PC-3
T2 sequence (P31749 whole entry): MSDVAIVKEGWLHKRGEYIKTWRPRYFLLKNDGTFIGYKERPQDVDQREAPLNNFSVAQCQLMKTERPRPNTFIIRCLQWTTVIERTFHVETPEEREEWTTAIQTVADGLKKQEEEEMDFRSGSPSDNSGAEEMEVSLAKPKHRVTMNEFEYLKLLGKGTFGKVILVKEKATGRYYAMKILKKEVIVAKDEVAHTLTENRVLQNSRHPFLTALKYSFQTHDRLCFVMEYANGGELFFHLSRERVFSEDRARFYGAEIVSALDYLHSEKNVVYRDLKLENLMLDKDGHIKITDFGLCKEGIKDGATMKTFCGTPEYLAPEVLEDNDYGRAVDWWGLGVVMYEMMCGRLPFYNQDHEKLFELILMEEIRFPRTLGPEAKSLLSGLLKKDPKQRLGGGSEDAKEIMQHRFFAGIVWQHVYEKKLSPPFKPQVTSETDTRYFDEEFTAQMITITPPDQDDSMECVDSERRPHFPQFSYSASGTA
Procedure, shortened: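 PC-3 cells seeded at 7.5 × 10³ cells/well, grown 24 h, then serum-starved 24 h. Compound treatment 3 h in triplicate (0.2% DMSO final), followed by 100 ng/ml IGF1 for 30 min. Fixed and processed as a cell ELISA using anti-phospho-GSK3β (S9) and anti-total-GSK3β antibodies, chemiluminescent read-out.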

Rhesus monkey [20] = experiment: Dose normalized AUC in monkey at 3 mg/kg, iv; type: ADME, organism-based, Macaca mulatta; set-up: dose 3 mg/kg, route intravenous; details: in vivo
[21] = Plasma concentration in mouse at 100 mg/kg after 1 hr; type: ADME, organism-based; set-up: dose 100 mg/kg
Procedure, shortened: (§3)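 Mouse plasma levels measured 1 and 4 h after a 100 mg/kg dose.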

[22] = Half life in rat at 2.5 mg/kg, iv; type: ADME, organism-based; set-up: dose 2.5 mg/kg, route intravenous; details: in vivo
[23] = molecular target: T2, RAC-alpha serine/threonine-protein kinase; experiment: Inhibition of AKT1 after 3 hrs by luciferase based chemiluminescence assay
[24] = Half life in dog at 3 mg/kg, po; type: ADME, organism-based, Canis lupus familiaris; set-up: dose 3 mg/kg, route oral; details: in vivo
Rattus norvegicus [25] = experiment: Dose normalized AUC in rat at 2.5 mg/kg, iv; type: ADME, organism-based; set-up: dose 2.5 mg/kg, route intravenous; details: in vivo
[26] = Oral bioavailability in dog at 3 mg/kg; type: ADME, organism-based, Canis lupus familiaris; details: in vivo
[27] = Cmax in monkey at 3 mg/kg, po; type: ADME, organism-based, Macaca mulatta; set-up: dose 3 mg/kg, route oral; details: rhesus monkey, in vivo
Rattus norvegicus [28] = experiment: Dose normalized AUC in rat at 2.5 mg/kg, po; type: ADME, organism-based; set-up: dose 2.5 mg/kg, route oral; details: in vivo
Canis familiaris [29] = experiment: Dose normalized AUC in dog at 3 mg/kg, iv; type: ADME, organism-based, Canis lupus familiaris; set-up: dose 3 mg/kg, route intravenous; details: in vivo
[30] = Cmax in rat at 2.5 mg/kg, po; type: ADME, organism-based; set-up: dose 2.5 mg/kg, route oral; details: in vivo
A549 [31] = experiment: Anticancer activity against human A549 cell xenografted model at 50 mg/kg, po qd for 2 days every 4 days; type: functional; details: read-out: TGI
[32] = Oral bioavailability in monkey at 3 mg/kg; type: ADME, organism-based, Macaca mulatta; details: rhesus monkey, in vivo
[33] = Half life in monkey at 3 mg/kg, po; type: ADME, organism-based, Macaca mulatta; set-up: dose 3 mg/kg, route oral; details: rhesus monkey, in vivo
[34] = Half life in dog at 3 mg/kg, iv; type: ADME, organism-based, Canis lupus familiaris; set-up: dose 3 mg/kg, route intravenous; details: in vivo
[35] = Cmax in monkey at 3 mg/kg, iv; type: ADME, organism-based, Macaca mulatta; set-up: dose 3 mg/kg, route intravenous; details: rhesus monkey, in vivo
[36] = Clearance in monkey at 3 mg/kg; type: ADME, organism-based, Macaca mulatta; set-up: dose 3 mg/kg; details: rhesus monkey, in vivo
[37] = molecular target: T1, Ribosomal protein S6 kinase beta-1; experiment: Inhibition of p70S6K-mediated ribosomal protein S6 phosphorylation in human PC3 cells after 3 hrs by chemiluminescence assay; type: cell-based, PC-3; procedure, shortened: as §2
[38] = Plasma concentration in mouse at 100 mg/kg after 4 hrs; type: ADME, organism-based; set-up: dose 100 mg/kg; procedure, shortened: as §3
[39] = Clearance in dog at 3 mg/kg; type: ADME, organism-based, Canis lupus familiaris; set-up: dose 3 mg/kg; details: in vivo
A549 [40] = experiment: Anticancer activity against human A549 cell xenografted model at 100 mg/kg, po qd for 2 days every 4 days; type: functional; details: read-out: TGI
Procedure, shortened: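 A549 xenograft; oral dosing at 50 mg/kg qd, or 100 mg/kg qd for two days every 4 days; tumor growth inhibition determined.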

[41] = Drug metabolism in mouse liver microsomes at 15 uM after 30 mins; type: ADME, Microsome; details: read-out: Drug metabolism
Procedure, shortened: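 Mouse liver microsomes at 0.5 mg/mL, incubated 30 min with compound at 15 µM; value reported as % conversion.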

PC-3 [42] = experiment: Anticancer activity against human PC3 prostate tumor cell xenografted model at 100 mg/kg, po qd for 15 days; type: functional; details: PC-3, 360 h, read-out: TGI
[43] = Half life in rat at 5 mg/kg, po; type: ADME, organism-based; set-up: dose 5 mg/kg, route oral; details: in vivo
[44] = Cmax in rat at 5 mg/kg, iv; type: ADME, organism-based; set-up: dose 5 mg/kg, route intravenous; details: in vivo
[45] = Clearance in rat at 5 mg/kg; type: ADME, organism-based; set-up: dose 5 mg/kg; details: in vivo
[46] = Volume of distribution in rat at 5 mg/kg; type: ADME, organism-based; set-up: dose 5 mg/kg; details: in vivo
[47] = Oral bioavailability in rat at 5 mg/kg; type: ADME, organism-based; details: in vivo
[48] = Cmax in rat at 5 mg/kg, po; type: ADME, organism-based; set-up: dose 5 mg/kg, route oral; details: in vivo
Rattus norvegicus [49] = experiment: Dose normalized AUC in rat at 5 mg/kg, po; type: ADME, organism-based; set-up: dose 5 mg/kg, route oral; details: in vivo
[50] = Half life in rat at 5 mg/kg, iv; type: ADME, organism-based; set-up: dose 5 mg/kg, route intravenous; details: in vivo
Rattus norvegicus [51] = experiment: Dose normalized AUC in rat at 5 mg/kg, iv; type: ADME, organism-based; set-up: dose 5 mg/kg, route intravenous; details: in vivo

Vd [1]: 6.9 L/kg
half-life [3]: 6.1 h
Vd [5]: 17 L/kg
Cmax [6]: 100 nM
AUC/dose (Rhesus monkey [7]): 0.94 µM·kg·h/mg
AUC/dose (Canis familiaris [8]): 0.54 µM·kg·h/mg
Vd [10]: 12.9 L/kg
IC50 [11]: 30 nM
Cmax [13]: 330 nM
half-life [14]: 7.9 h
bioavailability [15]: 35%
Cmax [16]: 210 nM
clearance [17]: 45.4 mL/min/kg
IC50 [18]: 2 nM
IC50 [19]: 194 nM
AUC/dose (Rhesus monkey [20]): 1.22 µM·kg·h/mg
concentration at 1 h [21]: 1600 nM
half-life [22]: 3.5 h
IC50 [23]: 1 nM
half-life [24]: 10.4 h
AUC/dose (Rattus norvegicus [25]): 0.64 µM·kg·h/mg
bioavailability [26]: 58%
Cmax [27]: 400 nM
AUC/dose (Rattus norvegicus [28]): 0.17 µM·kg·h/mg
AUC/dose (Canis familiaris [29]): 0.95 µM·kg·h/mg
Cmax [30]: 40 nM
bioavailability [32]: 77%
half-life [33]: 6.4 h
half-life [34]: 7.5 h
Cmax [35]: 580 nM
clearance [36]: 20.5 mL/min/kg
IC50 [37]: 55 nM
concentration at 4 h [38]: 3100 nM
clearance [39]: 26 mL/min/kg
SMILES: Cc1c(NCCN2CCCC2)cc(C(=O)CCC(F)(F)F)cc1N1CCN(c2ncnc3[nH]nc(Br)c23)CC1 [XL-418]
inhibition in vivo at 100 mg/kg (PC-3 [2]): 90%
inhibition in vivo at 50 mg/kg (PC-3 [4]): 52%
inhibition in vivo at 100 mg/kg (PC-3 [9]): 46%
inhibition in vivo at 100 mg/kg (PC-3 [12]): 76%
inhibition in vivo at 50 mg/kg (A549 [31]): 71%
inhibition in vivo at 100 mg/kg (A549 [40]): 96%

IC50 [11]: 44 nM
IC50 [18]: 2 nM
IC50 [19]: 1840 nM
IC50 [23]: 5 nM
IC50 [37]: 52 nM
SMILES: COC(=O)c1cc(NCCN2CCCC2)c(C)c(N2CCN(c3ncnc4[nH]nc(Br)c34)CC2)c1

metabolised at 0.5 h, 15 µM [41]: 18%
IC50 [11]: 80 nM
IC50 [18]: 3 nM
IC50 [19]: 3590 nM
IC50 [23]: 434 nM
IC50 [37]: 832 nM
SMILES: CCc1n[nH]c2ncnc(N3CCN(c4cc(Cl)cc(NCCN5CCCC5)c4C)CC3)c12

metabolised at 0.5 h, 15 µM [41]: 29%
IC50 [11]: 45 nM
IC50 [18]: 2 nM
IC50 [19]: 9030 nM
IC50 [37]: 211 nM
SMILES: CCc1n[nH]c2ncnc(N3CCN(c4cc(Cl)cc(NCCN(C)C)c4C)CC3)c12
inhibition in vivo at 100 mg/kg (PC-3 [42]): 49%

metabolised at 0.5 h, 15 µM [41]: 19%
IC50 [11]: 94 nM
IC50 [18]: 2 nM
IC50 [19]: 1270 nM
IC50 [23]: 42 nM
IC50 [37]: 446 nM
SMILES: Cc1c(NCCN2CCCC2)cc(Cl)cc1N1CCN(c2ncnc3[nH]nc(Br)c23)CC1

IC50 [11]: 116 nM
IC50 [18]: 2 nM
IC50 [19]: 1980 nM
IC50 [23]: 7 nM
IC50 [37]: 203 nM
SMILES: Cc1c(NCCN2CCCC2)cc(CCC(C)(C)C)cc1N1CCN(c2ncnc3[nH]nc(Br)c23)CC1

half-life [43]: 1.7 h
Cmax [44]: 1150 nM
IC50 [11]: 37 nM
clearance [45]: 79.5 mL/min/kg
Vd [46]: 14.7 L/kg
bioavailability [47]: 13%
Cmax [48]: 70 nM
AUC/dose (Rattus norvegicus [49]): 0.05 µM·kg·h/mg
IC50 [18]: 1 nM
IC50 [19]: 700 nM
concentration at 1 h [21]: 1200 nM
IC50 [23]: 9 nM
half-life [50]: 2.5 h
IC50 [37]: 214 nM
concentration at 4 h [38]: 1300 nM
AUC/dose (Rattus norvegicus [51]): 0.35 µM·kg·h/mg
SMILES: Cc1c(NCCN2CCCC2)cc(OCC(C)C)cc1N1CCN(c2ncnc3[nH]nc(Br)c23)CC1
